B1: tRNA (parent)
chain: GUUCCGUUGGCGUAAUGGUAACGCGUCUCCCUCCUAAGGAGAAGACUGCGGGUUCGAGUCCCGUACGGAACG

Variants at the floor of the assay were thinned out. Some results are limits rather than exact numbers.

In this data set the parent is B1. Nature of the data set: yeast fitness relative to wild type (ratio to wild type); higher = fitter; tRNA-Arg(CCU), competitive growth, 37 C, YPD. The gist of the method: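 For this measurement, the tRNA-Arg(CCU) gene was varied by chemical synthesis at a 3% per-site mutation rate across 69 sites, and each variant was placed at the native genomic locus in Saccharomyces cerevisiae. The pooled strains went through a 24-hour competition in YPD at 37°C in six parallel replicates, with amplicons from start and end populations read by 100-nucleotide paired-end sequencing. Darwinian fitness relative to wild type followed from the change in each genotype's frequency. Genotypes needed ≥ 100 starting reads, and estimates < 0.5 were set to 0.5.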
Regarding GUUGCGUUGGCGUAAUGGUAACGCGUCUCCCUCCUAAGGAGAAGACUGAGGGUUCGAGUCCCGUACGGAACG [C4G C49A], the yeast fitness is 0.541.
Consider GUUCCGUUCGCGUGAUGGUAACGCGUCUCCCUCCUAAGGAGAAGACUGCGGCUUCGAGUACCGUACGGAACG [G9C A14G G52C C60A], for which the yeast fitness was at most 0.5.
Next, GUUCCGUUGGCGUAAUGGUAACGCGUCUCCCUCCUACGAAGAAGACUGCGGGUUCGAGUGCCGUAAGGAACG [A37C G39A C60G C66A]: at most 0.5; GUUACGUUGGCGUAAUGGUAACGCGUCUCCCCCCUAAGGAGAAGACUGCGGGUUCGAGGCCCGUACGGAACG [C4A U32C U59G]: at most 0.5; GUUCCGUUGGCAUAAUGGUAACGCGUCUCCCUCCUAAGGAGAAGACUGCGGGUUCGAGUCCCGCACGGAACG [G12A U64C]: 0.921.
Turning to GUUCAGUUGGCGUAAUGGUAACGCGUCUCCCUCCUAAGGAGAAGACUGCGGGUACGAGUCCCGUACGGAACG [C5A U54A], the yeast fitness turned out to be 0.699.
Next, GCUCCGUUGGCGUAACGGUAACGCGUGUCCCUCCUAAGGAGAAGACUGCGGGUUCGAGUCCCGUACGAAACG [U2C U16C C27G G68A]: at most 0.5; GUUCCGUUGGCGUUGUGGUACCGCGUCUCCCUCCUAAGGAGAAGACUGCGGGUUCAAGUCCUGUUCGGAACG [A14U A15G A21C G56A C62U A65U]: 0.554; GUUCCGUUGGCAUAAUGGUGACGCGUCUCCCUCCUAAGGAGAAGACUACGGGUUCGAGUCCCGUACGGAACG [G12A A20G G48A]: 0.63.
As for GUUCGGUUGGCGUAAAGGUAACGCGUCUCCCUCCUAAGAAGAAGACUGCGGGUUCGAGUCCCGUACGGAACG [C5G U16A G39A], the yeast fitness is at most 0.5.
Next, GUUCAGUUGGCGUAAUGGUAACGCGGCUCCCUCCUAAGGAGAAGACUGCGGGUUCGAGUGUCGUACGGAACG [C5A U26G C60G C61U]: at most 0.5; GUUCCGUUGGCGUAGUGGUUACGGGUCUCCCUCCUAAGGAGGAGACUGCGGGUCCGAGUCCCGUACGGAACG [A15G A20U C24G A42G U54C]: 0.575.
With GUUACGUUGGCGUAAUGGUAACGCGUCUCUCUCCUAACGAGGAGACUGCGGGUUCGAGUCCCGUACGGAACG [C4A C30U G38C A42G], the yeast fitness was at most 0.5.
Next, GUUCCAUUGGGGUAAUGGUAACGCGUCUCCCUCCUACGGAGAAGACUGCGGGUUCGAGUACCGUACGGAGCG [G6A C11G A37C C60A A70G]: at most 0.5; GUUCCGUUGGAGUAAUGGUAACGCGUCUACCUCCUAUGGAGAAGACUGCGGGUUCGAGUCCCGUACGGAACG [C11A C29A A37U]: at most 0.5.
With GUUCUGUUGGCGUAAUGGCAACGCGUCUCCCUCCUAAGGAGAUGACUGCGGGUUCGAGUCCCGUACGGAACG [C5U U19C A43U], the yeast fitness came to 1.09.
Next, GUUCCGUUGACGUAAUGGUAACGCGUCUCACUCCUAAGGAGAAGACUGCGGGUUCGAGUCCCGUACGGAGCG [G10A C30A A70G]: at most 0.5.
Next, GUUCCGUUGGCGUAAUGGUAACGCGUCUCCCUCCUAAGGAGAAGCCUGGGGGUUCGACUCCCGUACGGAACG [A45C C49G G58C]: at most 0.5.
Next, GUUCCGUUGGCGUAAUGGUAACGCGUUUACCUCCUAACGAGAAGACUGCGGGUUCGGGUCUCGUACGGAACG [C27U C29A G38C A57G C61U]: at most 0.5; GUUCCGUUGGCGUAAUGGUAACACGUCUACCUCCUAAGGAGAAGACUGCGGGUUCGAGUCUCGUACGGAACG [G23A C29A C61U]: at most 0.5.
Turning to GUUCCGUUGGGGUAAUGGUAACGCGUCUCCCUCCAAAGGAGAAGACUGCGGGUUCGAGUCCCGUACGCAACG [C11G U35A G68C], the yeast fitness is at most 0.5.
Next, GUUCCGUUGGCGUAAUGGUAACGCGUCUCCCUCGUAAGGAGAAGCCUGCGGGUUCGAGUCCGGUACGGAACG [C34G A45C C62G]: at most 0.5.
Next, GUUCCGUUGGCGUAAUGGUAAAGCGUCGCCGUCCUAAGGAGUAGACUGCGGGUUCGAGUCUCGUACGGAACG [C22A U28G C31G A42U C61U]: at most 0.5; GUUCCAUUGGCGUAAUGGUAACGCGUCUCCCUCCUAAGGAGAAGACUCUGGGUUCGAGUCCCGUACGGAACG [G6A G48C C49U]: 0.652; GUUACGUUGGCGUAAUGGUAACGCGUCUCCUUCCUAAGGAGCAGACUGCGGGUUCGAGUCCCGUAAGGAACG [C4A C31U A42C C66A]: 0.523.
Consider GUUACGUUGGCGUAAUGGUAACGGGUCUCCCUCCUAAGGAGAACACUGCGGGUUCGAGUCCCGUACGUAACG [C4A C24G G44C G68U], for which the yeast fitness was found to be 0.562.
For GUUCCGAUGGCGUAAUGGUCGCACGUCUCCCUCCUAAGGAGAAGACUGCGGGUUCGAGUCCCGUACGGAUCG [U7A A20C A21G G23A A70U], the yeast fitness is at most 0.5.
Next, GUUCCGUAGCCGUAAUGGUUACGCGUCUCCCUCCUAAGGAUAAGACUGCGCGUUCGAGUCCCGUACGGAACG [U8A G10C A20U G41U G51C]: at most 0.5.
Next, GUUACGUUGGCGUAAUGGUAACGCGUCUCCCUCCUAUGGAGAAGACUGCCGGUUCGAGUCCCGUACGGAACG [C4A A37U G50C]: at most 0.5.
Next, GUUCCGUUGGCGUAAUGGUAACGCGUUGCCCUCCUAAGGCGAAGACUGCGGGUUGGAGUCCCGUACGGACCG [C27U U28G A40C C55G A70C]: at most 0.5; GUUCCGUUGGCGUAAUGGUAACGCGUCUCCCUCCUAAGGAGAAGGCUCCGGGUUCAAGUCCCGUACGGAACG [A45G G48C G56A]: 0.968.
With GUUCCGUUGGCGUAAUGGUAACGCAUCUCCCUCGUAAGGAGAAGAUUGCGGGUACGAGUCCCGUACGGAACG [G25A C34G C46U U54A], the yeast fitness is at most 0.5.
For the variant GUUCCGUUGGCGUAAUGGUAACGCGUCUCUCUCCUAAGGAGAAGAUUGCGGGUUCGUGUCCCGUACGGAACG [C30U C46U A57U], the yeast fitness worked out at 0.515.
For GUUCCGUUGGCGUAAUGGUAAUGCGUCUCCCUCCUACGGGGAAGACUGCGGAAUCGAGUCCCGUACGGAACG [C22U A37C A40G G52A U53A], the yeast fitness was at most 0.5.
Consider GAUCCGUUGGCGUAAUGGUCACGCGUCUCCCUCCUAAGGAGAAGACUGCGGGUUCGAGUCCCGUACGAAACG [U2A A20C G68A], for which the yeast fitness was 0.719.
Next, GUUCGGUUGGCGGAAUGGUAAGGCGUCUGCCUCCUAAGGUGAAGACUGCGGGUCCGAGUCGCGUACGGAACG [C5G U13G C22G C29G A40U U54C C61G]: 0.567; GUUUAGUUGGCGUAAUGGUAACGCGUCUCCCUCCUAAGGAGAAGACUGCGGGUUCGAGUCUCGUACGGAACG [C4U C5A C61U]: 0.719.
Next, GUUCCCUUGGCGUAGUGGUAACGCGUCUCCCUCCUAAGGAGAAGACUGCGGGUUCGAGUCCCGUACGGAACG [G6C A15G]: 0.808.

(Values after the RNAGym collection of RNA variant scans (doi:10.1126/science.aae0568).)
